Experimental data reported in ChEMBL document CHEMBL4400513, “Aurone derivatives as promising antibacterial agents against resistant Gram-positive pathogens” (Eur J Med Chem, 2019).
≈ marks a conversion by molar mass, not a printed value. Calls of active or inactive are those of the source. No cut-off for these calls is given here.

Experiments:
Fusarium verticillioides = assay: Fungicidal activity against Fusarium verticillioides; format: functional, organism-based
Method in brief: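 Filamentous fungi grown on potato dextrose agar and tested in RPMI medium with two-fold serial dilutions (0–500 µM, 0.2% DMSO final). Plates held at room temperature for 2 to 5 days, then OD600 read; MIC taken as the lowest concentration with no visible growth. The fungicidal endpoint is ≤1 colony after streaking 10 µL of no-growth wells on agar. n = 3.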

Citrobacter rodentium [1] = assay: Antimicrobial activity against Citrobacter rodentium after 18 to 24 hrs in aerobic condition by two-fold serial dilutions method; format: functional
Method in brief: (§1)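 Colonies grown overnight (~16 h) in Mueller-Hinton broth at 37 °C, 200 rpm, diluted 1/100 and grown to log phase (OD600 ~0.6), then diluted to ~10^5 bacteria/mL. Exposed to 0 to 500 µM in 1:2 series (0.2% DMSO final control), aerobic, 37 °C, 18–24 h. OD600 read; MIC = lowest concentration without visible growth; n = 3.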

Vibrio diabolicus = assay: Bactericidal activity against Vibrio diabolicus in aerobic condition; format: functional, organism-based
Method in brief: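 MH broth; log-phase bacteria (OD600 ~0.6) diluted to ~10^5 bacteria/mL and exposed to two-fold serial dilutions (0–500 µM; 0.2% DMSO final as vehicle control) at 37 °C, aerobic, 18–24 h. MIC is the lowest concentration preventing visible growth (OD600). MBC is found by streaking 10 µL from no-growth wells onto agar; the MBC is the concentration where ≤1 colony grew. n = 3.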

Staphylococcus aureus [2] = assay: Bactericidal activity against methicillin-resistant Staphylococcus aureus in aerobic condition; format: functional, organism-based
Acinetobacter baumannii [3] = assay: Bactericidal activity against Acinetobacter baumannii MRS in aerobic condition; format: functional, organism-based
Method in brief: (§2)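 From the MIC plates, 10 µL from each well without growth was streaked onto agar suited to the organism and incubated under that organism's growth conditions. Colonies were then counted; MBC = lowest concentration allowing ≤1 colony, i.e. killing 99.9% of bacteria.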

Clostridium perfringens [4] = assay: Bactericidal activity against Clostridium perfringens in anaerobic condition; format: functional, organism-based
Bacillus subtilis [5] = assay: Antimicrobial activity against Bacillus subtilis after 18 to 24 hrs in aerobic condition by two-fold serial dilutions method; format: functional; method in brief: as §1
Clostridioides difficile = assay: Antimicrobial activity against Clostridium difficile after 18 to 24 hrs in anaerobic condition by two-fold serial dilutions method; format: functional
Method in brief: (§3)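 Precultures in BHI broth at 37 °C in an anaerobic cabinet, grown to log phase (OD600 ~0.6), then seeded at ~10^5 bacteria/mL. Two-fold dilutions from 0 to 500 µM, 0.2% DMSO final as control. Plates incubated anaerobically at 37 °C for 18–24 h, OD600 read; MIC = lowest concentration giving no visible growth; independent triplicate.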

Clostridium perfringens [6] = assay: Antimicrobial activity against Clostridium perfringens after 24 to 72 hrs in anaerobic condition by two-fold serial dilutions method; format: functional
Method in brief: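 C. perfringens grown in BHI at 37 °C anaerobically and brought to log phase (OD600 ~0.6). About 10^5 bacteria/mL with two-fold serial dilutions 0–500 µM, DMSO 0.2% final as control. Incubated 24 h at 37 °C in anaerobic cabinet; OD600 read; MIC = lowest concentration with no visible growth. Independent triplicate.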

Klebsiella variicola = assay: Bactericidal activity against Klebsiella variicola in aerobic condition; format: functional, organism-based; method in brief: as §2
Bacillus subtilis [7] = assay: Bactericidal activity against Bacillus subtilis in aerobic condition; format: functional, organism-based; method in brief: as §2
Citrobacter farmeri = assay: Bactericidal activity against Citrobacter farmeri in aerobic condition; format: functional, organism-based; method in brief: as §2
BEAS-2B = assay: Cytotoxicity against human BEAS2B cells assessed as reduction in cell viability after 48 hrs by Resazurin dye-based assay; details: for IC50: Homo sapiens, BEAS-2B; for Activity: human, beas-2b
Method in brief: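 Normal human lung epithelial (BEAS-2B) and lung fibroblast (IMR-90) cells were grown in DMEM with 10% FCS. Cells were seeded at ~10^4/well, grown to confluence (48–72 h), then exposed to increasing concentrations for 48 h at 37 °C, 5% CO2, with 0.2% DMSO as control. Resazurin was added for 4 h and fluorescence read at 530/590 nm. Viability was normalized to DMSO wells and IC50 calculated.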

Salmonella enterica = assay: Antimicrobial activity against Salmonella enterica after 18 to 24 hrs in aerobic condition by two-fold serial dilutions method; format: functional; method in brief: as §1
[8] = tested on: Bacteroides thetaiotaomicron; assay: Antimicrobial activity against Bacteroides thetaiotaomicron after 18 to 24 hrs in anaerobic condition by two-fold serial dilutions method; format: functional; method in brief: as §3
[9] = tested on: Bacteroides thetaiotaomicron; assay: Bactericidal activity against Bacteroides thetaiotaomicron in anaerobic condition; format: functional, organism-based; method in brief: as §2
Helicobacter pylori [10] = assay: Bactericidal activity against Helicobacter pylori in anaerobic condition; format: functional, organism-based; method in brief: as §2
Bacillus subtilis [11] = assay: Antimicrobial activity against Nisin-resistant Bacillus subtilis after 18 to 24 hrs in aerobic condition by two-fold serial dilutions method; format: functional
Method in brief: (§4)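 Strains grown on LB at 37 °C aerobically, then in Mueller-Hinton broth overnight at 200 rpm and brought to log phase (OD600 ~0.6). About 10^5 bacteria/mL exposed to two-fold serial dilutions 0–500 µM, DMSO 0.2% final as control. Aerobic incubation at 37 °C for 18–24 h; OD600 read; MIC = lowest concentration inhibiting visible growth. n = 3.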

Fusarium graminearum = assay: Antifungal activity against Fusarium graminearum after 2 to 5 days by two-fold serial dilutions method; format: functional
Method in brief: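 F. graminearum grown on potato dextrose agar and in RPMI medium. Broth microdilution by NCCLS, two-fold serial dilution 0–500 µM, DMSO 0.2% final as vehicle control. Plates kept at room temperature 2 to 5 days, OD600 read; MIC taken as lowest concentration with no visible growth. Independent triplicate.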

Staphylococcus aureus [12] = assay: Antimicrobial activity against methicillin-resistant Staphylococcus aureus after 18 to 24 hrs in aerobic condition by two-fold serial dilutions method; format: functional; method in brief: as §4
Candida albicans = assay: Fungicidal activity against Candida albicans; format: functional, organism-based
Method in brief: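 C. albicans in RPMI buffered with 0.165 M MOPS (pH 7.0). Two-fold serial dilutions from 0 to 500 µM, 0.2% DMSO final. Plates incubated at 35 °C for 24 h; OD600 read, MIC taken as the lowest concentration with no visible growth. Fungicidal concentration defined by ≤1 colony after streaking 10 µL of no-growth wells on agar. n = 3.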

Citrobacter rodentium [13] = assay: Bactericidal activity against Citrobacter rodentium in aerobic condition; format: functional, organism-based; method in brief: as §2
Lactococcus lactis = assay: Bactericidal activity against Lactococcus lactis in aerobic condition; format: functional, organism-based; method in brief: as §2
Acinetobacter baumannii [14] = assay: Antimicrobial activity against Acinetobacter baumannii MRS after 18 to 24 hrs in aerobic condition by two-fold serial dilutions method; format: functional; method in brief: as §1
Escherichia coli = assay: Antimicrobial activity against Escherichia coli […] K88 after 18 to 24 hrs in aerobic condition by two-fold serial dilutions method; format: functional; method in brief: as §4
Arthrobacter gandavensis = assay: Antimicrobial activity against Arthrobacter gandavensis after 18 to 24 hrs in aerobic condition by two-fold serial dilutions method; format: functional; method in brief: as §1
Helicobacter pylori [15] = assay: Antimicrobial activity against Helicobacter pylori after 18 to 24 hrs in anaerobic condition by two-fold serial dilutions method; format: functional
Method in brief: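 Mueller-Hinton broth preculture grown to log phase (OD600 ~0.6), diluted to ~10^5 bacteria/mL. Serial 1:2 dilutions 0 to 500 µM, 0.2% DMSO final control. Incubated at 37 °C for 18–24 h under anaerobic conditions from a gas-pack system; OD600 read; MIC = lowest concentration without visible growth; triplicate.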

SMILES | Activity (Fusarium verticillioides) | MIC (Citrobacter rodentium [1]) [µM] | Activity (Vibrio diabolicus) | Activity (Staphylococcus aureus [2]) | Activity (Acinetobacter baumannii [3]) | Activity (Clostridium perfringens [4]) | MIC (Bacillus subtilis [5]) [µM] | MIC (Clostridioides difficile) [µM] | MIC (Clostridium perfringens [6]) [µM] | Activity (Klebsiella variicola) | Activity (Bacillus subtilis [7]) | Activity (Citrobacter farmeri) | IC50 (BEAS-2B) [µM] | Activity (BEAS-2B) | MIC (Salmonella enterica) [µM] | MIC [8] [µM] | Activity [9] | Activity (Helicobacter pylori [10]) | MIC (Bacillus subtilis [11]) [µM] | MIC (Fusarium graminearum) [µM] | also measured
COc1cc(/C=C2\Oc3cc(O)cc(O)c3C2=O)ccc1OCc1ccccc1 | Active | > 500 | Active | Active | Active | Active | 7.8 (≈ 3.05 µg/mL) | 31.2 (≈ 12.2 µg/mL) | 31.2 to 62.5 (≈ 12.2 to 24.4 µg/mL) | Active | Active | Active | 190 | Dose-dependent effect | > 500 | > 500 | Active | Active | 3.9 (≈ 1.52 µg/mL) | 500 (≈ 195 µg/mL) | MIC (Staphylococcus aureus [12]): 15.6 µM (≈ 6.09 µg/mL); Activity (Candida albicans): Active; Activity (Citrobacter rodentium [13]): Active; Activity (Lactococcus lactis): Active; MIC (Acinetobacter baumannii [14]): > 500 µM; MIC (Escherichia coli): > 500 µM; MIC (Arthrobacter gandavensis): 31.2 µM (≈ 12.2 µg/mL); MIC (Helicobacter pylori [15]): 15.6 µM (≈ 6.09 µg/mL)
O=C1/C(=C/c2ccccc2)Oc2cc(O)cc(O)c21 | Active | > 500 | Active | Active | Active | Active | 62.5 to 125 (≈ 15.9 to 31.8 µg/mL) | 62.5 (≈ 15.9 µg/mL) | 7.8 (≈ 1.98 µg/mL) | Active | Active | Active | 280 | Dose-dependent effect | > 500 | > 500 | Active | Active | 31.2 (≈ 7.95 µg/mL) | 31.2 (≈ 7.95 µg/mL) | MIC (Staphylococcus aureus [12]): 15.6 to 31.2 µM (≈ 3.97 to 7.95 µg/mL); Activity (Candida albicans): Active; Activity (Citrobacter rodentium [13]): Active; Activity (Lactococcus lactis): Active; MIC (Acinetobacter baumannii [14]): > 500 µM; MIC (Escherichia coli): > 500 µM; MIC (Arthrobacter gandavensis): 31.2 µM (≈ 7.95 µg/mL); MIC (Helicobacter pylori [15]): 15.6 µM (≈ 3.97 µg/mL)
O=C1/C(=C/c2ccc(F)cc2)Oc2cc(O)cc(O)c21 | Active | > 500 | Active | Active | Active | Active | 62.5 (≈ 17 µg/mL) | 62.5 (≈ 17 µg/mL) | 31.2 to 62.5 (≈ 8.51 to 17 µg/mL) | Active | Active | Active | 590 | Dose-dependent effect | > 500 | > 500 | Active | Active | 31.2 (≈ 8.51 µg/mL) | > 500 | MIC (Staphylococcus aureus [12]): 7.8 to 15.6 µM (≈ 2.12 to 4.25 µg/mL); Activity (Candida albicans): Active; Activity (Citrobacter rodentium [13]): Active; Activity (Lactococcus lactis): Active; MIC (Acinetobacter baumannii [14]): > 500 µM; MIC (Escherichia coli): > 500 µM; MIC (Arthrobacter gandavensis): 15.6 µM (≈ 4.25 µg/mL); MIC (Helicobacter pylori [15]): > 500 µM
